# Source: ChEMBL document CHEMBL5154895, “Mechanistic Studies and In Vivo Efficacy of an Oxadiazole-Containing Antibiotic” (J Med Chem, 2022)
# Active and inactive are the calls of the source. No cut-off for these calls is given here.
# Experiments:
# Staphylococcus aureus [1] = assay: Upregulation of glycine cleavage system protein H expression in Staphylococcus aureus measured after 2 hrs by LC-MS/MS analysis; assay type: functional
# Procedure, shortened: (§1)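 S. aureus ATCC 25923 at OD600 0.6 exposed to compound or DMSO control for 2 h at 37°C, normalized to OD600 1.1 and PBS-washed. Cells were pressure-cycling lysed in 100 mM ammonium bicarbonate, and 50 μg protein was acetone-precipitated, reduced and alkylated, then Trypsin/Lys-C digested and C18-desalted. About 1 μg peptides went to LC-MS/MS. Label-free quantitation kept proteins present in all 3 samples, filtered at p <0.05.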
# Staphylococcus aureus [2] = assay: Downregulation of copper-translocating P-type ATPase protein expression in Staphylococcus aureus measured after 2 hrs by LC-MS/MS analysis; assay type: functional
# Procedure, shortened: (§2)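 S. aureus ATCC 25923 at OD600 0.6 was treated with compound or DMSO for 2 h at 37 °C, normalised to OD600 1.1, and washed in PBS. Cells were pressure-lysed in 100 mM ammonium bicarbonate, then acetone-precipitated, reduced with DTT, alkylated with iodoacetamide, and digested with trypsin/Lys-C. Peptides were desalted and run on LC-MS/MS. Label-free quantitation used proteins present in all 3 samples, filtered at p<0.05 against DMSO.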
# Staphylococcus aureus [3] = assay: Downregulation of LukS-PV protein expression in Staphylococcus aureus assessed as log2 of fold change in protein level measured after 2 hrs by LC-MS/MS analysis relative to control; assay type: functional; procedure, shortened: as §2
# Enterococcus faecalis = assay: Antibacterial activity against vancomycin-resistant Enterococcus faecalis ATCC 51299 assessed as inhibition of bacterial growth incubated for 18 to 20 hrs by broth microdilution method; assay type: functional; conditions: time 18-20 hrs
# Procedure, shortened: (§3)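 Broth microdilution per CLSI. Enterococci were diluted to about 5×10^5 CFU/mL in TSB and incubated aerobically with serial dilutions of agent at 37 °C for 18–20 h. MIC was read visually as the lowest concentration with no visible growth.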
# Enterococcus faecium = assay: Antibacterial activity against vancomycin-resistant Enterococcus faecium ATCC 700221 assessed as inhibition of bacterial growth incubated for 18 to 20 hrs by broth microdilution method; assay type: functional; conditions: time 18-20 hrs; procedure, shortened: as §3
# Staphylococcus aureus [4] = assay: Downregulation of CarB protein expression in Staphylococcus aureus assessed as log2 of fold change in protein level measured after 2 hrs by LC-MS/MS analysis relative to control; assay type: functional; procedure, shortened: as §2
# Staphylococcus aureus [5] = assay: Downregulation of nucleoside permease protein expression in Staphylococcus aureus measured after 2 hrs by LC-MS/MS analysis; assay type: functional; procedure, shortened: as §1
# Staphylococcus aureus [6] = assay: Antibacterial activity against methicillin-sensitive Staphylococcus aureus NRS 107 assessed as inhibition of bacterial growth incubated for 18 to 20 hrs by broth microdilution method; assay type: functional; conditions: time 18-20 hrs
# Procedure, shortened: (§4)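 Broth microdilution per CLSI. Inoculum was set to 0.5 McFarland and diluted in CAMHB to about 5×10^5 CFU/mL. Serial dilutions of agent were incubated aerobically at 37 °C for 18–20 h. MIC was read visually as the lowest concentration with complete growth inhibition.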
# Staphylococcus aureus [7] = assay: Downregulation of glutamyl endopeptidase protein expression in Staphylococcus aureus measured after 2 hrs by LC-MS/MS analysis; assay type: functional; procedure, shortened: as §2
# Staphylococcus aureus [8] = assay: Downregulation of IlvA protein expression in Staphylococcus aureus assessed as log2 of fold change in protein level measured after 2 hrs by LC-MS/MS analysis relative to control; assay type: functional; procedure, shortened: as §2
# Staphylococcus aureus [9] = assay: Downregulation of uroporphyrinogen-III C-methyltransferase protein expression in Staphylococcus aureus measured after 2 hrs by LC-MS/MS analysis; assay type: functional; procedure, shortened: as §1
# Staphylococcus aureus [10] = assay: Downregulation of 50S rRNA methyltransferase protein expression in Staphylococcus aureus measured after 2 hrs by LC-MS/MS analysis; assay type: functional; procedure, shortened: as §2
# Staphylococcus aureus [11] = assay: Downregulation of threonine synthase protein expression in Staphylococcus aureus measured after 2 hrs by LC-MS/MS analysis; assay type: functional; procedure, shortened: as §1
# Staphylococcus aureus [12] = assay: Antibacterial activity against vancomycin-resistant Staphylococcus aureus 10 assessed as inhibition of bacterial growth incubated for 18 to 20 hrs by broth microdilution method; assay type: functional; conditions: time 18-20 hrs; procedure, shortened: as §4
# Staphylococcus aureus [13] = assay: Downregulation of signal peptidase II protein expression in Staphylococcus aureus measured after 2 hrs by LC-MS/MS analysis; assay type: functional; procedure, shortened: as §1
# Staphylococcus aureus [14] = assay: Antibacterial activity against methicillin-resistant Staphylococcus aureus NRS 385 assessed as inhibition of bacterial growth incubated for 18 to 20 hrs by broth microdilution method; assay type: functional; conditions: time 18-20 hrs; procedure, shortened: as §4
# Staphylococcus aureus [15] = assay: Inhibition of Glc2-DAG in Staphylococcus aureus ATCC 25923 assessed as reduction in alpha-naphthol at 0.25 to 2 ug/ml measured after 5 hrs by thin layer chromatography; conditions: dose 0.25-2 µg/ml
# Procedure, shortened: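 Cells were normalized to OD600 0.9 and washed in 0.1 M sodium acetate pH 4.7. Lipids were Bligh-Dyer extracted and dried under nitrogen, then run on TLC with α-naphthol/sulfuric acid staining. The stained band was identified as Glc2-DAG by MALDI-TOF.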
# Staphylococcus aureus [16] = assay: Downregulation of DNA recombination protein RecF expression in Staphylococcus aureus measured after 2 hrs by LC-MS/MS analysis; assay type: functional; procedure, shortened: as §2
# Staphylococcus aureus [17] = assay: Antibacterial activity against methicillin-resistant Staphylococcus aureus NRS 386 assessed as inhibition of bacterial growth incubated for 18 to 20 hrs by broth microdilution method; assay type: functional; conditions: time 18-20 hrs; procedure, shortened: as §4
# Staphylococcus aureus [18] = assay: Downregulation of NarG protein expression in Staphylococcus aureus assessed as log2 of fold change in protein level measured after 2 hrs by LC-MS/MS analysis relative to control; assay type: functional; procedure, shortened: as §2
# Staphylococcus aureus [19] = assay: Antibacterial activity against methicillin-sensitive Staphylococcus aureus ATCC 6538 assessed as inhibition of bacterial growth incubated for 18 to 20 hrs by broth microdilution method; assay type: functional; conditions: time 18-20 hrs; procedure, shortened: as §4
# Staphylococcus aureus [20] = assay: Upregulation of L-serine dehydratase, iron-sulfurdependent subunit alpha expression in Staphylococcus aureus measured after 2 hrs by LC-MS/MS analysis; assay type: functional; procedure, shortened: as §1
# Staphylococcus aureus [21] = assay: Downregulation of GloB protein expression in Staphylococcus aureus assessed as log2 of fold change in protein level measured after 2 hrs by LC-MS/MS analysis relative to control; assay type: functional; procedure, shortened: as §2
# Staphylococcus aureus [22] = assay: Upregulation of haptoglobin-binding heme uptake protein HarA expression in Staphylococcus aureus measured after 2 hrs by LC-MS/MS analysis; assay type: functional; procedure, shortened: as §1
# Staphylococcus aureus [23] = assay: Antibacterial activity against vancomycin-resistant Staphylococcus aureus 9 assessed as inhibition of bacterial growth incubated for 18 to 20 hrs by broth microdilution method; assay type: functional; conditions: time 18-20 hrs; procedure, shortened: as §4
# Staphylococcus aureus [24] = assay: Downregulation of ortho-poxovirus protein expression in Staphylococcus aureus measured after 2 hrs by LC-MS/MS analysis; assay type: functional; procedure, shortened: as §1
# [25] = Toxicity in Balb/c mouse infected with methicillin-resistant Staphylococcus aureus USA300 assessed as hemorrhage administered topically twice daily 2 days post infection and measured after 5 days post compound treatment by H and E staining based histopathological analysis; conditions: in vivo, topical_or_ocular, 120 h, time 5 day
# Procedure, shortened: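 MRSA USA300-infected punch wounds in mice, n=5. Topical 2% agent or petroleum jelly vehicle twice daily from day 2 for 5 days. The left wound was formalin-fixed, cut into 4-μm sections and H&E-stained. Whole slides were scanned and assessed by a board-certified veterinary pathologist for necrosis, inflammation, haemorrhage and related features.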
compound,measurement,setting,value
CC1CC(C)CN(S(=O)(=O)c2ccc(C(=O)Nc3nnc(-c4ccc(C(F)(F)F)cc4)o3)cc2)C1 (configuration not stated),Activity,Staphylococcus aureus [1],Active
same,Activity,Staphylococcus aureus [2],Active
same,log2FC,Staphylococcus aureus [3],-3.7
same,MIC,Enterococcus faecalis,0.25 µg/mL
same,MIC,Enterococcus faecium,0.25 µg/mL
same,log2FC,Staphylococcus aureus [4],-2
same,Activity,Staphylococcus aureus [5],Active
same,MIC,Staphylococcus aureus [6],0.25 µg/mL
same,Activity,Staphylococcus aureus [7],Active
same,log2FC,Staphylococcus aureus [8],-2
same,Activity,Staphylococcus aureus [9],Active
same,Activity,Staphylococcus aureus [10],Active
same,Activity,Staphylococcus aureus [11],Active
same,MIC,Staphylococcus aureus [12],0.25 µg/mL
same,Activity,Staphylococcus aureus [13],Active
same,MIC,Staphylococcus aureus [14],0.25 µg/mL
same,inhibition,Staphylococcus aureus [15],Active
same,Activity,Staphylococcus aureus [16],Active
same,MIC,Staphylococcus aureus [17],0.25 µg/mL
same,log2FC,Staphylococcus aureus [18],-2
same,MIC,Staphylococcus aureus [19],0.25 µg/mL
same,Activity,Staphylococcus aureus [20],Active
same,log2FC,Staphylococcus aureus [21],-2
same,Activity,Staphylococcus aureus [22],Active
same,MIC,Staphylococcus aureus [23],0.25 µg/mL
same,Activity,Staphylococcus aureus [24],Active
same,Activity,[25],Toxic
